# According to ChEMBL document CHEMBL1154776, “Probes for narcotic receptor mediated phenomena. 39. Enantiomeric N-substituted benzofuro[2,3-c]pyridin-6-ols: synthesis and topological relationship to oxide-bridged phenylmorphans” (J Med Chem, 2009):
# What was measured:
# Mu-type opioid receptor [1] = target: T1, Mu-type opioid receptor (Homo sapiens, UniProt P35372); assay: biochemical; type: cell-based, CHO
# Mu-type opioid receptor [2] = target: T1, Mu-type opioid receptor; assay: Agonist activity at human recombinant mu opioid receptor expressed in CHO cells assessed as stimulation of [35S]GTPgammaS binding after 3 hrs by liquid scintillation counting relative to DAMGO; type: functional, cell-based
# Outline: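 Same [35S]GTPγS membrane assay in hMOR-CHO: 50 pM radioligand, 10 μM GDP, 3 h at 25 °C, GF/B filtration, scintillation counting.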
# Mu-type opioid receptor [3] = target: T1, Mu-type opioid receptor; assay: Agonist activity at human recombinant mu opioid receptor expressed in CHO cells assessed as stimulation of [35S]GTPgammaS binding after 3 hrs by liquid scintillation counting; type: functional, cell-based
# Outline: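 hMOR-CHO membranes (50 μg protein) grown in DMEM/F-12 with 10% FBS and G-418. Incubated 3 h at 25 °C with 50 pM [35S]GTPγS in 50 mM Tris-HCl pH 7.4, 100 mM NaCl, 10 mM MgCl2, 1 mM EDTA, 1 mM DTT, 10 μM GDP and 0.1% BSA. Nonspecific binding defined with 40 μM GTPγS. Bound label separated on GF/B filters and scintillation counted; n=3.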
# [4] = target: Delta-type opioid receptor (Homo sapiens, UniProt P41143); assay: Displacement of [3H]DADLE from human recombinant delta opioid receptor expressed in CHO cells; type: cell-based
# Sequence of Delta-type opioid receptor (P41143 whole entry): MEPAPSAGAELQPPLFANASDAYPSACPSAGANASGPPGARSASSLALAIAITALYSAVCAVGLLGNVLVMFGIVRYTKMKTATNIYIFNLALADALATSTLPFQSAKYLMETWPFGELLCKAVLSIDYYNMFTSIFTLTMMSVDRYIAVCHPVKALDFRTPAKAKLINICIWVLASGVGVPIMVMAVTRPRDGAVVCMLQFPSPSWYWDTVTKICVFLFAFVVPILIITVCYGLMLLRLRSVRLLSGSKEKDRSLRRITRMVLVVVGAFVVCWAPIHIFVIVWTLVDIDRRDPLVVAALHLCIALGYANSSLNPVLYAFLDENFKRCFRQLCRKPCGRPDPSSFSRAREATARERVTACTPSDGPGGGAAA
# Outline: (§1)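 Stably transfected CHO cells (hDOR-CHO for [3H]DADLE, hKOR-CHO for [3H]U69,593) grown in DMEM with 10% FBS and G-418 (0.10-0.2 mg/mL) under 5% CO2 at 37 °C. Monolayers harvested and frozen at −80 °C before membrane use; n=3.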
# [5] = target: Kappa-type opioid receptor (Homo sapiens, UniProt P41145); assay: Displacement of [3H]U69593 from human recombinant kappa opioid receptor expressed in CHO cells; type: cell-based
# Sequence of Kappa-type opioid receptor (P41145 whole entry): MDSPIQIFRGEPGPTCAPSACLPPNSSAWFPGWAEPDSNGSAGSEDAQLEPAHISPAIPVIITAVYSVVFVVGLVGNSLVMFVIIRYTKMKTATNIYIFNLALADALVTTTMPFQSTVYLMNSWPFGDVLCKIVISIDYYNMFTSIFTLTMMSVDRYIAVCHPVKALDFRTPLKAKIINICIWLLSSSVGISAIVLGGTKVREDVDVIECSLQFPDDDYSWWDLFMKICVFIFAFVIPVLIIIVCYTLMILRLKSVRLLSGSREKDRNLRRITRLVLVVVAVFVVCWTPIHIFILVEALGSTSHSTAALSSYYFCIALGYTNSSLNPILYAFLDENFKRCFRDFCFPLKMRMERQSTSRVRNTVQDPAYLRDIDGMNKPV
# Outline: as §1
# Mu-type opioid receptor [6] = target: T1, Mu-type opioid receptor; conditions: CHO
# T1 sequence (P35372 whole entry): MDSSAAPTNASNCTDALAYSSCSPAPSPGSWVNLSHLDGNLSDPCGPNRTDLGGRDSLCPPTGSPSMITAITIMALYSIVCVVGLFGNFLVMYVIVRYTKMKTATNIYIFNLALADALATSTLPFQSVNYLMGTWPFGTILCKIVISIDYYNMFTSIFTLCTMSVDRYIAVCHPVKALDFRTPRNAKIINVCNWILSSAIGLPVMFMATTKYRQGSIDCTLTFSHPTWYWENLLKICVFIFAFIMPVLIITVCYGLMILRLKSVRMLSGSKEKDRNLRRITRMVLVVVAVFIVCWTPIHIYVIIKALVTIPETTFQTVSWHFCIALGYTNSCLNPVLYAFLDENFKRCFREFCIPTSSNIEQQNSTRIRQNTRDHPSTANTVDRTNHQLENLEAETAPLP
SMILES,Ki (Mu-type opioid receptor [1]) [nM],Emax (Mu-type opioid receptor [2]) [%],ED50 (Mu-type opioid receptor [3]) [nM],Ki [4] [nM],Ki [5] [nM],Ke (Mu-type opioid receptor [6]) [nM]
CC[C@]12CCNC[C@H]1Oc1ccc(O)cc12,3500,97,150,–,–,–
CC[C@]12CCN(C)C[C@H]1Oc1ccc(O)cc12,1330,45,241,4270,–,–
CC[C@]12CCN(CCc3ccccc3)C[C@H]1Oc1ccc(O)cc12,200,84,24,2690,2320,–
CC[C@@]12CCN(C)C[C@@H]1Oc1ccc(O)cc12,15.9,–,–,1350,450,–
CC[C@]12CCN(C[C@H](O)c3ccccc3)C[C@H]1Oc1ccc(O)cc12,1330,36,–,3100,9500,–
CC[C@@]12CCN(C[C@H](O)c3ccccc3)C[C@@H]1Oc1ccc(O)cc12,80,–,–,807,1090,–
CC[C@@]12CCNC[C@@H]1Oc1ccc(O)cc12,48,–,–,–,–,95
CC[C@]12CCN(C[C@@H](O)c3ccccc3)C[C@H]1Oc1ccc(O)cc12,600,100,–,2490,–,–
CC[C@@]12CCN(C[C@@H](O)c3ccccc3)C[C@@H]1Oc1ccc(O)cc12,9.3,–,–,443,413,–
